Five molecules from ChEMBL document CHEMBL3616436, “Synthesis, cytotoxicity and antimicrobial activity of thiourea derivatives incorporating 3-(trifluoromethyl)phenyl moiety” (Eur J Med Chem, 2015) can be followed below.

Each structure is given as a SMILES string. ≈ marks a conversion by molar mass, not a printed value. Calls of active or inactive are those of the source. The rule behind the calls is not given here.

The target of data set [1] is T1, Topoisomerase IV (Staphylococcus aureus) (UniProt P0C1U9+P0C1S7). Kind of data set: Inhibition of decatenation activity of DNA topoisomerase 4 in Staphylococcus aureus ATCC 25923 using kDNA as substrate at 1 to 4 ug/ml after 1 hr using ethidium bromide staining by agarose gel electrophoresis. The class given is protein-complex assay. The essentials:
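Kit-supplied S. aureus topoisomerase IV, 1 U, with 200 ng kDNA in the supplied assay buffer. Reactions ran 30 min at 37 °C with compound at 1, 4 or 32 µg/ml. They were stopped with STEB and extracted with chloroform/isoamyl alcohol (24:1). Products were run on 1% agarose in TAE for 1 h at 120 V and visualised with ethidium bromide under UV. Controls were no-enzyme, no-compound and ±DMSO.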

Data set [2] deals with T1, Topoisomerase IV (Staphylococcus aureus). The data set can be described thus: Inhibition of decatenation activity of DNA topoisomerase 4 in hospital methicillin-resistant Staphylococcus aureus 573/11 using kDNA as substrate at 1 to 4 ug/ml after 1 hr using ethidium bromide staining by agarose gel electrophoresis. The class given is protein-complex assay.
The target of data set [3] is T2, DNA topoisomerase 4 (Staphylococcus epidermidis) (UniProt Q5HPI6+Q5HPI5). The data set can be described thus: Inhibition of decatenation activity of DNA topoisomerase 4 in hospital methicillin-resistant Staphylococcus epidermidis 23/04 using kDNA as substrate at 1 to 4 ug/ml after 1 hr using ethidium bromide staining by agarose gel electrophoresis. The class given is protein assay.

For data set [4], the system named is Staphylococcus epidermidis. Kind of data set: Inhibition of biofilm formation in Staphylococcus epidermidis ATCC 12228 after 24 hrs using MTT staining by spectrophotometer analysis. The class given is functional, organism-based. The settings on record: ATCC 12228, 24 h. The essentials:
(§1)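 Biofilm was grown for 24 h at 37 °C in TSB with 0.5% glucose from 10^7 CFU/mL inoculum, mixed 1:1 with compound. Final concentrations were 0.125–4 or 0.25–8 µg/ml. Wells were PBS-washed and MTT-stained for 2 h at 37 °C, solubilized in DMSO/glycine buffer and read at 554 nm. IC50 (50% inhibition of biofilm formation) was taken from the dose-response curve; quadruplicates.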

Data set [5] deals with Staphylococcus epidermidis. Kind of data set: Inhibition of biofilm formation in Staphylococcus epidermidis […]/[…] after 24 hrs using MTT staining by spectrophotometer analysis. Type of data set: functional, organism-based. Particulars: 16/04, 24 h.
Data set [6] relates to Staphylococcus epidermidis. Kind of data set: Inhibition of biofilm formation in Staphylococcus epidermidis 23/04 after 24 hrs using MTT staining by spectrophotometer analysis. Type of data set: functional, organism-based. The settings on record: 23/04, 24 h.
For data set [7], the system named is Staphylococcus epidermidis. The data set can be described thus: Inhibition of biofilm formation in Staphylococcus epidermidis 62/04 after 24 hrs using MTT staining by spectrophotometer analysis. Particulars: 62/04, 24 h. Type of data set: functional, organism-based. The essentials:
as §1

Data set [8] deals with Staphylococcus epidermidis. Kind of data set: Inhibition of biofilm formation in Staphylococcus epidermidis 76/04 after 24 hrs using MTT staining by spectrophotometer analysis. The class given is functional, organism-based. Particulars: 76/04, 24 h. The essentials:
as §1

Data set [9] deals with Staphylococcus epidermidis. The data set can be described thus: Inhibition of biofilm formation in Staphylococcus epidermidis […]/[…] at 4 ug/ml after 24 hrs using MTT staining by spectrophotometer analysis. The class given is functional. Particulars: 16/04, 24 h.
Data set [10] deals with Staphylococcus epidermidis. The data set can be described thus: Inhibition of biofilm formation in Staphylococcus epidermidis 23/04 at 4 ug/ml after 24 hrs using MTT staining by spectrophotometer analysis. The class given is functional. The settings on record: 23/04, 24 h.
Data set [11] has as its system Staphylococcus epidermidis. Kind of data set: Inhibition of biofilm formation in Staphylococcus epidermidis 62/04 at 4 ug/ml after 24 hrs using MTT staining by spectrophotometer analysis. The settings on record: 62/04, 24 h. The class given is functional. The essentials:
(§2)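 Methicillin-resistant hospital isolates or ATCC strains of S. epidermidis were grown overnight in tryptone soy broth with 0.5% glucose. Inoculum of 10^7 CFU/mL was mixed 1:1 with compound in TSB-glucose and incubated 24 h at 37 °C. Non-adherent cells were washed off with PBS, and wells were stained with MTT (0.5% in PBS) for 2 h at 37 °C. Stain was solubilized in DMSO/glycine buffer and read at A554. Inhibition is relative to drug-free control; quadruplicates.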

For data set [12], the system named is CCRF-SB. The data set can be described thus: Cytotoxicity against human CCRF-SB cells after 96 hrs by MTT assay. Type of data set: functional. The essentials: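 Leukaemia/lymphoma lines seeded at 1×10^5 cells/ml in RPMI-1640 with 10% FCS and penicillin/streptomycin; incubated with serial dilutions at 37°C, 5% CO2; viability by MTT after 96 h; value is concentration reducing proliferation by 50%, with untreated controls undergoing at least three rounds of multiplication.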
On the technique in general: Formazan colour is commonly taken as a measure of viable cells.

A short description of data set [13]: Cytotoxicity against human HaCaT cells assessed as cell viability at 16 uM after 24 hrs by MTT assay relative to control. The class given is cell-based. Particulars: read-out: Activity. The essentials:
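HaCaT keratinocytes, 2.5x10^4 cells/well, in DMEM with 2% FBS, exposed 24 h to 16 µM compound, then 2 h with 0.5 mg/ml MTT; formazan dissolved in 0.04 M HCl/isopropanol, A570; viability as % of untreated control absorbance; three independent experiments in triplicate.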

Data set [14] concerns HaCaT. The data set can be described thus: Cytotoxicity against human HaCaT cells assessed as cell mortality at 16 uM after 24 hrs by LDH release assay relative to control. Type of data set: cell-based. The essentials: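 HaCaT cells in DMEM with 2% FBS exposed 24 h to 16 µM compound; LDH released into supernatant measured with commercial kit at 490 nm; % release = (test − untreated low control)/(10% Triton X-100 high control − low control) × 100; three independent experiments in triplicate.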
In general terms: LDH in the medium is a marker of cell lysis.

Data set [15] deals with Staphylococcus epidermidis. The data set can be described thus: Inhibition of biofilm formation in Staphylococcus epidermidis […]/[…] at 8 ug/ml after 24 hrs using MTT staining by spectrophotometer analysis. The settings on record: 16/04, 24 h. Type of data set: functional.
Data set [16] relates to Staphylococcus epidermidis. Kind of data set: Inhibition of biofilm formation in Staphylococcus epidermidis 24/04 at 8 ug/ml after 24 hrs using MTT staining by spectrophotometer analysis. The class given is functional. The settings on record: 24/04, 24 h.
The test system of data set [17] is Staphylococcus epidermidis. The data set can be described thus: Inhibition of biofilm formation in Staphylococcus epidermidis 76/04 at 8 ug/ml after 24 hrs using MTT staining by spectrophotometer analysis. Particulars: 76/04, 24 h. Type of data set: functional. The essentials: as §2
Data set [18] deals with T1, Topoisomerase IV (Staphylococcus aureus). Kind of data set: Inhibition of decatenation activity of DNA topoisomerase 4 in Staphylococcus aureus NCTC 4163 using kDNA as substrate at 32 ug/ml […] using ethidium bromide staining by agarose gel electrophoresis. Type of data set: protein-complex assay.
For data set [19] the target is unchanged. The data set can be described thus: Inhibition of decatenation activity of DNA topoisomerase 4 in hospital methicillin-resistant Staphylococcus aureus 80/05 using kDNA as substrate at 32 ug/ml after 1 hr using ethidium bromide staining by agarose gel electrophoresis. The class given is protein-complex assay.
For data set [20] the target is unchanged. Kind of data set: Inhibition of decatenation activity of DNA topoisomerase 4 in hospital methicillin-resistant Staphylococcus aureus 573/11 using kDNA as substrate at 32 ug/ml after 1 hr using ethidium bromide staining by agarose gel electrophoresis. Type of data set: protein-complex assay.
Data set [21] has as its target T2, DNA topoisomerase 4 (Staphylococcus epidermidis). The data set can be described thus: Inhibition of decatenation activity of DNA topoisomerase 4 in hospital methicillin-resistant Staphylococcus epidermidis 31/04 using kDNA as substrate at 32 ug/ml after 1 hr using ethidium bromide staining by agarose gel electrophoresis. Type of data set: protein assay.
Data set [22] shares this target. The data set can be described thus: Inhibition of decatenation activity of DNA topoisomerase 4 in hospital methicillin-resistant Staphylococcus epidermidis 63/04 using kDNA as substrate at 32 ug/ml after 1 hr using ethidium bromide staining by agarose gel electrophoresis. Type of data set: protein assay.
For data set [23] the target is unchanged. The settings on record: 16/04, at 1 to 4 µg/mL.
For data set [24] the target is unchanged. The settings on record: 24/04, at 1 to 4 µg/mL.
For data set [25], the system named is Staphylococcus epidermidis. The data set can be described thus: Inhibition of biofilm formation in Staphylococcus epidermidis 151/04 after 24 hrs using MTT staining by spectrophotometer analysis. The settings on record: 151/04, 24 h. Type of data set: functional, organism-based.

T2 sequence (Q5HPI5 whole entry, looked up): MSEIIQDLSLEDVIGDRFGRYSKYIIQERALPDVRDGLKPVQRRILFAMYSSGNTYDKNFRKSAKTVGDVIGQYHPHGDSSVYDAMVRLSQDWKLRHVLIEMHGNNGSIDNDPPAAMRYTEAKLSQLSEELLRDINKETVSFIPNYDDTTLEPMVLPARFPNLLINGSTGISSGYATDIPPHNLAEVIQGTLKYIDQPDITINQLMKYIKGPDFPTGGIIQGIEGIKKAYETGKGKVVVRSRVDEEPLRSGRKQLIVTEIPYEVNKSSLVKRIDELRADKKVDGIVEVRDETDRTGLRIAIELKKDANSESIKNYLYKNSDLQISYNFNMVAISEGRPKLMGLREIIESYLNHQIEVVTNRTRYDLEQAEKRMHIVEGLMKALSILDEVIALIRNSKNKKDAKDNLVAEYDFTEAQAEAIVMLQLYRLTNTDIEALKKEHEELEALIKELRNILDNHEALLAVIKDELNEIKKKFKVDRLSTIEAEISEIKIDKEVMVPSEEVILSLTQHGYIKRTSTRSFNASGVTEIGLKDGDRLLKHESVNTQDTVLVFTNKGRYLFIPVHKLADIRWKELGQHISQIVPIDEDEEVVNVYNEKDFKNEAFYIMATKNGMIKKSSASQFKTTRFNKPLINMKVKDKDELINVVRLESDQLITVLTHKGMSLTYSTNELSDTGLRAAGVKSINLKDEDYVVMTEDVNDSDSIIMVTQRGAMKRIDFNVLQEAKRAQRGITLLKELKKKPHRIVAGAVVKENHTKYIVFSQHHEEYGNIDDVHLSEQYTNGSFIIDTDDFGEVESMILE
T2 sequence (Q5HPI6 whole entry, looked up): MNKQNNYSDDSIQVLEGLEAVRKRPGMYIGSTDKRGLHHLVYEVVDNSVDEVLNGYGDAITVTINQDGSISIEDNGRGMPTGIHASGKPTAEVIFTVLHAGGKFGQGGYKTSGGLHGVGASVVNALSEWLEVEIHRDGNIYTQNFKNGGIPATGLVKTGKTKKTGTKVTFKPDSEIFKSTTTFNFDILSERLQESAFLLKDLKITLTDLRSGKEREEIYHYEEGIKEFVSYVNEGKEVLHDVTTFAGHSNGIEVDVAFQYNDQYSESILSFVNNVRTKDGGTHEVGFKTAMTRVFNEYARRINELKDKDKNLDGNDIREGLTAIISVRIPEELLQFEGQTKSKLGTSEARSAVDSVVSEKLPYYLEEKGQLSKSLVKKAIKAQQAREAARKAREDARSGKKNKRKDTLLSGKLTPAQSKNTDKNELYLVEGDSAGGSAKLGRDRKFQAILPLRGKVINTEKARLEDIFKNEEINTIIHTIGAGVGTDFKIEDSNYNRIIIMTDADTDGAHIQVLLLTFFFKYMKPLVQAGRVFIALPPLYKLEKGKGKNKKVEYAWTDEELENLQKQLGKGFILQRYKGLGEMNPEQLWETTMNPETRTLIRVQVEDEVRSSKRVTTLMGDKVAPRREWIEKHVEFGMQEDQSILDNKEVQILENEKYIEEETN

The term inhibition denotes the percentage by which the read-out fell short of the control. The IC50 is the concentration that inhibits the measured activity by half. A high value points to weaker potency in that assay. As a reminder, the CC50 is the concentration giving 50% cytotoxicity. Read a low CC50 as greater toxicity to the cells. For the molecule `Fc1ccc(NC(=S)Nc2cccc(C(F)(F)F)c2)cc1Cl`, the inhibition result in data set [1], in [2], in data set [3], in data set [18], in [19] and in [20] was “Active” in each case. Further, the inhibition result in data set [21], in data set [22], in [23] and in data set [24] was “Active” in each case. The 50% inhibitory concentration (IC50) is 1.62 µg/mL (≈ 4.65 µM) in [4]; 1.35 µg/mL (≈ 3.87 µM) in data set [5]; 2.01 µg/mL (≈ 5.76 µM) in data set [6]; 0.97 µg/mL (≈ 2.78 µM) in [7]; 2.85 µg/mL (≈ 8.17 µM) in data set [8]. Besides, the figures for the inhibition at 4 µg/mL in data set [9], in data set [10] and in data set [11] were 72%, 77.9% and 89.7%, respectively. Besides, it took 9.5 µM to reach half-maximal cytotoxicity in data set [12] (CC50). The viability at 24 h, 16 µM in data set [13] amounted to 89.8%. In addition, the Activity in data set [14] is listed as 8%. The inhibition at 8 µg/mL in data set [15], in data set [16] and in data set [17] was 40% throughout.

In data set [12], `FC(F)(F)c1cccc(NC(=S)Nc2ccc(Cl)cc2)c1` came in with a half-maximal cytotoxic concentration (CC50) of 11 µM.

On to `FC(F)(F)c1cccc(NC(=S)Nc2cccc(Br)c2)c1`, for which the inhibition entry in data set [1], in data set [2], in [3], in data set [18], in data set [19] and in data set [20] was “Active” throughout. The inhibition result in data set [21], in [22], in data set [23] and in data set [24] was “Active” in each case. Moreover, the IC50 in [4] stood at 2.8 µg/mL (≈ 7.46 µM); in [5] it was 3.91 µg/mL (≈ 10.4 µM); in data set [6], 3.13 µg/mL (≈ 8.34 µM); in data set [7], 1.98 µg/mL (≈ 5.28 µM); in [8] it was 2.98 µg/mL (≈ 7.94 µM); in data set [25] it was 2.34 µg/mL (≈ 6.24 µM). For the same molecule, the figures for the inhibition at 4 µg/mL in data set [9], in data set [10] and in data set [11] were 61.7%, 71.6% and 84.8%, respectively. Moreover, the CC50 in [12] was found to be 9 µM. Also, the viability at 24 h, 16 µM in [13] is 91%. The Activity in data set [14] turned out to be 0%. In addition, the inhibition at 8 µg/mL in data set [15], in data set [16] and in [17] was 70% each time.

Molecule `FC(F)(F)c1cccc(NC(S)=Nc2ccc(Cl)c(Cl)c2)c1` displayed a CC50 in data set [12] of 8.8 µM.

As for `O=C(O)c1cn(C2CC2)c2cc(N3CCNCC3)c(F)cc2c1=O` [CIPROFLOXACIN], the inhibition result in data set [1], in [2], in [3], in data set [18], in data set [19] and in [20] was “Active” in each case. The inhibition result in [21], in data set [22], in data set [23] and in data set [24] was “Active” in each case. Further, the 50% inhibitory concentration (IC50) turned out to be 7 µg/mL (≈ 21.1 µM) in [4]; 6.81 µg/mL (≈ 20.6 µM) in data set [5]; 42.8 µg/mL (≈ 129 µM) in data set [6]; 4.81 µg/mL (≈ 14.5 µM) in [7]; 7.93 µg/mL (≈ 23.9 µM) in [8]; 13.1 µg/mL (≈ 39.5 µM) in data set [25]. In addition, the inhibition at 4 µg/mL in data set [9] was found to be 42%; in data set [10] it was 5.71%; in [11], 59.9%.
